The values that follow come from ChEMBL document CHEMBL1140920, “Design, synthesis, and biological evaluation of 6alpha- and 6beta-N-heterocyclic substituted naltrexamine derivatives as mu opioid receptor selective antagonists” (J Med Chem, 2009).

Molecules are shown by their SMILES. Bounds are passed on as bounds.

For orientation: Ki means a dissociation constant, usually derived from enzyme kinetics or from competition with a known ligand. A lower Ki goes with a stronger hold on the target. What is called Emax is the maximal effect, on the per cent scale that the assay sets. A word on the IC50: it is the concentration at which inhibition is half-maximal. One may read the ED50 as the dose at which the effect has come halfway, by size or by number of responders.

Test [1] concerns the target T1, Mu-type opioid receptor (Homo sapiens, UniProt P35372). In words: Displacement of [3H]naloxone from monocloned mu opioid receptor expressed in CHO cells. The test is classed as cell-based. A digest of the protocol: (§1)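 CHO cell membranes expressing cloned receptor incubated with radioligand plus varying test drug concentrations, 30 °C, 1 h. IC50 from linear regression of Hill plots, converted to Ki by Cheng-Prusoff; selectivity as Ki ratios.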
In general terms: In a radioligand displacement assay an active substance lowers the binding of a labelled ligand.

Test [2] deals with Mus musculus. Put plainly: Inhibition of morphine-induced antinociception in sc dosed Swiss Webster mouse assessed as dose producing 50% antagonism of morphine response preincubated for 5 mins before the addition of morphine assessed after 20 mins by warm water tail immersion test. The class given is functional.
The nature of test [3]: Selectivity ratio of Ki for monocloned delta opioid receptor to Ki for monocloned mu opioid receptor. A digest of the protocol: as §1
Test [4] deals with Kappa-type opioid receptor (Homo sapiens, UniProt P41145). Put plainly: Displacement of [3H]norBNI from monocloned kappa opioid receptor expressed in CHO cells. The test is classed as cell-based. A digest of the protocol: as §1
The target of test [5] is Delta-type opioid receptor (Homo sapiens, UniProt P41143). In words: Displacement of [3H]NTI from monocloned delta opioid receptor expressed in CHO cells. The test is classed as cell-based. The gist of the method: as §1
Test [6] can be described thus: Selectivity ratio of Ki for monocloned kappa opioid receptor to Ki for monocloned mu opioid receptor. The gist of the method: as §1
In test [7] the target is T1, Mu-type opioid receptor. In words: Activity at monocloned mu opioid receptor expressed in CHO cells by [35S]GTPgammaS binding assay relative to DAMGO. The class given is functional, cell-based. For orientation: GTPγS resists hydrolysis and so accumulates on activated G proteins.
Test [8] concerns the target T1, Mu-type opioid receptor. In words: Activity at monocloned mu opioid receptor expressed in CHO cells by [35S]GTPgammaS binding assay. The class given is functional, cell-based. The gist of the method:
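Membranes from CHO cells stably expressing cloned MOR, the same membranes as used for binding. [35S]GTPγS binding as the functional read-out. Potency also reported. n = 3.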

The target in test [9] is T1, Mu-type opioid receptor. In words: biochemical.
Test [10] can be described thus: Binding affinity to mu opioid W318A mutant receptor expressed in CHO cells. The class given is cell-based.
The nature of test [11]: Binding affinity to mu opioid Y210A mutant receptor expressed in CHO cells. The test is classed as cell-based.
For test [12], the system named is Mus musculus. In words: Induction of antinociception in sc dosed Swiss Webster mouse after 20 mins by warm water tail immersion test. The test is classed as functional.

Kappa-type opioid receptor, sequence (P41145 whole entry): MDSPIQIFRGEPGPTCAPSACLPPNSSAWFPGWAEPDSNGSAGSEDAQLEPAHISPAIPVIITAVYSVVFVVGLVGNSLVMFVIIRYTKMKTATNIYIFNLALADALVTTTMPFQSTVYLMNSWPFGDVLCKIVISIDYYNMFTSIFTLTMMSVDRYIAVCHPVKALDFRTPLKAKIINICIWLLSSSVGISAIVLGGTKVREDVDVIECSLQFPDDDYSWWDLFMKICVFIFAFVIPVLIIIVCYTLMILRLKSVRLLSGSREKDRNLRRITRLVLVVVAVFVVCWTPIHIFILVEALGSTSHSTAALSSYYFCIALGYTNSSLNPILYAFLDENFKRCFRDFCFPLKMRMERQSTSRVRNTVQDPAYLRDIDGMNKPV
T1 sequence (P35372 whole entry): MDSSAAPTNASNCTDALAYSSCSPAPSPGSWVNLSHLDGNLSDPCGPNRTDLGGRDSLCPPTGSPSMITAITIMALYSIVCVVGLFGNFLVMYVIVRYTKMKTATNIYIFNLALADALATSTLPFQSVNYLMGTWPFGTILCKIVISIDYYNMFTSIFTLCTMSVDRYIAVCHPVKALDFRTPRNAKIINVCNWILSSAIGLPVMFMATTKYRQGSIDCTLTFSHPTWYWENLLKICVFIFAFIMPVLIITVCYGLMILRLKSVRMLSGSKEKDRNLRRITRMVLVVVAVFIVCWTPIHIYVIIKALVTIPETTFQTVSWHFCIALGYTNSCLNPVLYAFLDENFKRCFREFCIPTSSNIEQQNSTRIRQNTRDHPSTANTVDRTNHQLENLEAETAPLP
Delta-type opioid receptor, sequence (P41143 whole entry): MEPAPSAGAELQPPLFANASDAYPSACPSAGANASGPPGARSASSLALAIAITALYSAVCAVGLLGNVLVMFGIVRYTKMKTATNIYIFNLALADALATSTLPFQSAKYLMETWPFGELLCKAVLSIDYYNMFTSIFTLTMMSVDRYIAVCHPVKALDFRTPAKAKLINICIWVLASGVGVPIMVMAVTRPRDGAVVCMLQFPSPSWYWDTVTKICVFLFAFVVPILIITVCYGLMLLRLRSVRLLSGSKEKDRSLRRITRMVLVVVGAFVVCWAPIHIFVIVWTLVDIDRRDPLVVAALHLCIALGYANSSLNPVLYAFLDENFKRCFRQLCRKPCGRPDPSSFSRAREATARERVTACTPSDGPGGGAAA

`O=C(N[C@@H]1CC[C@@]2(O)[C@H]3Cc4ccc(O)c5c4[C@@]2(CCN3CC2CC2)[C@H]1O5)c1cnc2ccccc2c1`: the Ki at Mu-type opioid receptor [1] came to 0.07 nM; in test [4] it was 0.57 nM; in test [5], 11.6 nM. For the same compound, the Activity in the test on Mus musculus [2] is 42.55 mg/kg; on Mu-type opioid receptor [7] it was 53.4%. Further, the Ratio Ki stood at 157 in test [3] and 8 in test [6]. Moreover, the Emax on Mu-type opioid receptor [8] is 196%. This compound came in with an EC50 on Mu-type opioid receptor [8] (cho) of 0.29.
In the case of `O=C(N[C@H]1CC[C@@]2(O)[C@H]3Cc4ccc(O)c5c4[C@@]2(CCN3CC2CC2)[C@H]1O5)c1ccccc1`, the inhibitory constant (Ki) at Mu-type opioid receptor [1] was 1.41 nM; in test [4] it was 41.7 nM.
For the compound `O=C(N[C@@H]1CC[C@@]2(O)[C@H]3Cc4ccc(O)c5c4[C@@]2(CCN3CC2CC2)[C@H]1O5)c1ccc2ccccc2c1`, the Ki on Mu-type opioid receptor [1] was found to be 55.6 nM; in [4], 65.3 nM; in test [5], 29.3 nM. Further, the Ratio Ki came to 0.5 in test [3] and 1 in test [6].
With `O=C(N[C@H]1CC[C@@]2(O)[C@H]3Cc4ccc(O)c5c4[C@@]2(CCN3CC2CC2)[C@H]1O5)c1cc2ccccc2cn1`, the values for the Ki (at Mu-type opioid receptor [1]; in test [4]; in test [5]) were 0.55 nM, 26.5 nM and 132 nM, respectively. For the same compound, the half-inhibitory concentration (IC50) is 5.42 nM against Mu-type opioid receptor [9], above 1000 nM in test [10] and 3.31 nM in [11]. Besides, the values for the Ratio Ki in [3] and in test [6] were 241 and 48, respectively. The compound further displayed an Activity on Mu-type opioid receptor [7] of 15.8%. Moreover, on Mu-type opioid receptor [8], the Emax worked out at 58%. Further, at Mu-type opioid receptor [8] (read-out: EC50), the EC50 was found to be 4.36 nM.
In test [4], `O=C(N[C@H]1CC[C@@]2(O)[C@H]3Cc4ccc(O)c5c4[C@@]2(CCN3CC2CC2)[C@H]1O5)c1ccncc1` showed an inhibition constant Ki of 19.6 nM. In addition, the Activity on Mu-type opioid receptor [7] amounted to 37.3%. Moreover, the Emax at Mu-type opioid receptor [8] is 137%.
Take `O=C(N[C@H]1CC[C@@]2(O)[C@H]3Cc4ccc(O)c5c4[C@@]2(CCN3CC2CC2)[C@H]1O5)c1ccc2ccccc2c1`: the values for the inhibitory constant (Ki) (on Mu-type opioid receptor [1]; in test [4]; in test [5]) were 8.36 nM, 609 nM and 518 nM, respectively. The values for the Ratio Ki in [3] and in test [6] were 62 and 73, respectively.
With `O=C(N[C@H]1CC[C@@]2(O)[C@H]3Cc4ccc(O)c5c4[C@@]2(CCN3CC2CC2)[C@H]1O5)c1cnc2ccccc2c1`, the results for the Ki (at Mu-type opioid receptor [1]; in test [4]; in test [5]) were 0.12 nM, 1.81 nM and 32.2 nM, respectively. Further, the Activity with Mus musculus [2] turned out to be 4.45 mg/kg; on Mu-type opioid receptor [7] it was 44.8%. Besides, the Ratio Ki turned out to be 277 in test [3] and 16 in test [6]. Further, at Mu-type opioid receptor [8], the Emax is 164%. For the same compound, the EC50 on Mu-type opioid receptor [8] (read-out: EC50) was 2.29 nM.
Regarding `O=C(N[C@H]1CC[C@@]2(O)[C@H]3Cc4ccc(O)c5c4[C@@]2(CCN3CC2CC2)[C@H]1O5)c1ccc2ccccc2n1`, the inhibition constant (Ki) turned out to be 0.21 nM on Mu-type opioid receptor [1], 9.84 nM in test [4] and 148 nM in test [5]. Further, the Ratio Ki in test [3] is 693; in test [6] it was 46. The same compound returned an Activity on Mu-type opioid receptor [7] of 65.4%. The compound further returned a maximal effect (Emax) at Mu-type opioid receptor [8] of 240%. At Mu-type opioid receptor [8] (read-out: EC50), the EC50 is 0.09 nM. Besides, in the test with Mus musculus [12], the 50% effective dose (ED50) was 4.57 mg/kg.
Turning to `COc1cccc2c1[C@]13CCN(CC4CC4)[C@H](C2)[C@]1(OC)CCC(=O)C3`, the Ratio Ki in test [3] came out at 40; in [6] it was 45.
On to `O=C(N[C@@H]1CC[C@@]2(O)[C@H]3Cc4ccc(O)c5c4[C@@]2(CCN3CC2CC2)[C@H]1O5)c1cccnc1`, for which the Ki at Mu-type opioid receptor [1] was 0.14 nM; in test [4], 5.42 nM; in test [5], 192 nM. The figures for the Activity with Mus musculus [2] and on Mu-type opioid receptor [7] were 1.38 mg/kg and 29.1%, respectively. Also, the Ratio Ki is 1410 in test [3] and 40 in test [6]. The compound further registered a maximum response (Emax) at Mu-type opioid receptor [8] of 107%. For the same compound, the EC50 at Mu-type opioid receptor [8] (read-out: EC50) was found to be 0.33 nM.
Consider `O=C(N[C@@H]1CC[C@@]2(O)[C@H]3Cc4ccc(O)c5c4[C@@]2(CCN3CC2CC2)[C@H]1O5)c1ccccc1`, for which the Ki on Mu-type opioid receptor [1] turned out to be 0.92 nM; in test [4], 7.79 nM.
In the case of `O=C(N[C@H]1CC[C@@]2(O)[C@H]3Cc4ccc(O)c5c4[C@@]2(CCN3CC2CC2)[C@H]1O5)c1cccnc1`, the Ki at Mu-type opioid receptor [1] came to 0.15 nM; in [4], 77.2 nM; in test [5] it was 40.8 nM. Also, the Activity with Mus musculus [2] is 36.77 mg/kg; at Mu-type opioid receptor [7], 44.8%. For the same compound, the values for the Ratio Ki in test [3] and in test [6] were 265 and 501, respectively. Besides, the maximum response (Emax) on Mu-type opioid receptor [8] came out at 164%. Moreover, at Mu-type opioid receptor [8] (read-out: EC50), the EC50 was determined as 1.01 nM.
As to `O=C(N[C@@H]1CC[C@@]2(O)[C@H]3Cc4ccc(O)c5c4[C@@]2(CCN3CC2CC2)[C@H]1O5)c1ccc2ccccc2n1`, the Ki at Mu-type opioid receptor [1] is 0.11 nM; in test [4] it was 5.04 nM; in [5], 3.86 nM. Besides, the figures for the Ratio Ki in test [3] and in [6] were 36 and 47, respectively. Moreover, the Activity on Mu-type opioid receptor [7] was found to be 40.9%. This compound showed an Emax on Mu-type opioid receptor [8] of 150%. Further, at Mu-type opioid receptor [8] (read-out: EC50), the EC50 was 0.69 nM. For the same compound, the median effective dose (ED50) in the test on Mus musculus [12] came to 0.04 mg/kg.
As to `O=C(N[C@@H]1CC[C@@]2(O)[C@H]3Cc4ccc(O)c5c4[C@@]2(CCN3CC2CC2)[C@H]1O5)c1ccncc1`, the IC50 in test [10] is above 1000 nM. The same compound registered an Activity at Mu-type opioid receptor [7] of 22.7%. Besides, the maximum response (Emax) on Mu-type opioid receptor [8] came to 83.3%.
With `O=C(N[C@H]1CC[C@@]2(O)[C@H]3Cc4ccc(O)c5c4[C@@]2(CCN3CC2CC2)[C@H]1O5)c1ccccn1`, the values for the inhibitory constant (Ki) (on Mu-type opioid receptor [1]; in test [4]; in [5]) were 2.65 nM, 223 nM and 64.5 nM, respectively. Also, the Activity was found to be 0.89 mg/kg in the test with Mus musculus [2] and 37.8% at Mu-type opioid receptor [7]. In addition, the Ratio Ki was 24 in test [3] and 84 in [6]. Also, the Emax at Mu-type opioid receptor [8] came out at 134%. Also, at Mu-type opioid receptor [8] (read-out: EC50), the EC50 came to 23.9 nM.
With `O=C(N[C@@H]1CC[C@@]2(O)[C@H]3Cc4ccc(O)c5c4[C@@]2(CCN3CC2CC2)[C@H]1O5)c1ccccn1`, the inhibition constant Ki at Mu-type opioid receptor [1] worked out at 5.85 nM; in [4] it was 278 nM; in [5], 215 nM. Moreover, the Activity came to 0.33 mg/kg with Mus musculus [2] and 41.1% at Mu-type opioid receptor [7]. Further, the Ratio Ki in test [3] worked out at 37; in test [6], 47. On Mu-type opioid receptor [8], this compound displayed a maximum response (Emax) of 151%. Further, at Mu-type opioid receptor [8] (read-out: EC50), the EC50 stood at 26.3 nM.
As to `O=C(N[C@@H]1CC[C@@]2(O)[C@H]3Cc4ccc(O)c5c4[C@@]2(CCN3CC2CC2)[C@H]1O5)c1cc2ccccc2cn1`, the inhibitory constant (Ki) at Mu-type opioid receptor [1] stood at 0.1 nM; in [4], 1.58 nM; in test [5] it was 15.4 nM. The Ratio Ki in [3] is 156; in test [6] it was 16. The compound further showed an Activity at Mu-type opioid receptor [7] of 33%. The same compound registered an Emax on Mu-type opioid receptor [8] of 121%. Also, the EC50 on Mu-type opioid receptor [8] (read-out: EC50) was 0.27 nM. The ED50 with Mus musculus [12] is 1.19 mg/kg.
